In ChEMBL document CHEMBL4014338, “Discovery of Small Molecules as Multi-Toll-like Receptor Agonists with Proinflammatory and Anticancer Activities” (J Med Chem, 2017):

How the values were obtained:
HeLa [1] = test: Cell cycle arrest in human HeLa cells assessed as accumulation at G0/G1 phase at 10 uM after 24 hrs by propidium iodide staining based flow cytometry (reference value: 52%); type: functional
HeLa [2] = test: Cell cycle arrest in human HeLa cells assessed as accumulation at G0/G1 phase at 40 uM after 24 hrs by propidium iodide staining based flow cytometry (reference value: 52%); type: functional
HeLa [3] = test: Antiproliferative activity against human HeLa cells after 48 hrs by WST1 assay; type: functional, cell-based
Summary of the method: (§1)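 Cells seeded at 5 × 10^3/well and left 24 h, then given a concentration series for 24, 48 or 72 h. WST-1 reagent added and incubated at 37 °C for 30 min–2 h until color change; absorbance 450 nm. Growth inhibition = (1 − [sample − background]/[control − background]) × 100. IC50 mean ± SD, three cell preparations.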

HeLa [4] = test: Cell cycle arrest in human HeLa cells assessed as accumulation at S phase at 40 uM after 24 hrs by propidium iodide staining based flow cytometry (reference value: 31%); type: functional
HeLa [5] = test: Cell cycle arrest in human HeLa cells assessed as accumulation at G2/M phase at 40 uM after 24 hrs by propidium iodide staining based flow cytometry (reference value: 17%); type: functional
HMEC = test: Antiproliferative activity against HMEC after 72 hrs by WST1 assay; type: cell-based; details: Homo sapiens; summary of the method: as §1
Toll-like receptor 7 = biological target: T1, Toll-like receptor 7 (Homo sapiens, UniProt Q9NYK1); test: Agonist activity at human TLR7 expressed in HEK293 cells assessed as induction of NF-kB activation-mediated SEAP production after 24 hrs by HTS assay; type: cell-based
T1 sequence (Q9NYK1 whole entry): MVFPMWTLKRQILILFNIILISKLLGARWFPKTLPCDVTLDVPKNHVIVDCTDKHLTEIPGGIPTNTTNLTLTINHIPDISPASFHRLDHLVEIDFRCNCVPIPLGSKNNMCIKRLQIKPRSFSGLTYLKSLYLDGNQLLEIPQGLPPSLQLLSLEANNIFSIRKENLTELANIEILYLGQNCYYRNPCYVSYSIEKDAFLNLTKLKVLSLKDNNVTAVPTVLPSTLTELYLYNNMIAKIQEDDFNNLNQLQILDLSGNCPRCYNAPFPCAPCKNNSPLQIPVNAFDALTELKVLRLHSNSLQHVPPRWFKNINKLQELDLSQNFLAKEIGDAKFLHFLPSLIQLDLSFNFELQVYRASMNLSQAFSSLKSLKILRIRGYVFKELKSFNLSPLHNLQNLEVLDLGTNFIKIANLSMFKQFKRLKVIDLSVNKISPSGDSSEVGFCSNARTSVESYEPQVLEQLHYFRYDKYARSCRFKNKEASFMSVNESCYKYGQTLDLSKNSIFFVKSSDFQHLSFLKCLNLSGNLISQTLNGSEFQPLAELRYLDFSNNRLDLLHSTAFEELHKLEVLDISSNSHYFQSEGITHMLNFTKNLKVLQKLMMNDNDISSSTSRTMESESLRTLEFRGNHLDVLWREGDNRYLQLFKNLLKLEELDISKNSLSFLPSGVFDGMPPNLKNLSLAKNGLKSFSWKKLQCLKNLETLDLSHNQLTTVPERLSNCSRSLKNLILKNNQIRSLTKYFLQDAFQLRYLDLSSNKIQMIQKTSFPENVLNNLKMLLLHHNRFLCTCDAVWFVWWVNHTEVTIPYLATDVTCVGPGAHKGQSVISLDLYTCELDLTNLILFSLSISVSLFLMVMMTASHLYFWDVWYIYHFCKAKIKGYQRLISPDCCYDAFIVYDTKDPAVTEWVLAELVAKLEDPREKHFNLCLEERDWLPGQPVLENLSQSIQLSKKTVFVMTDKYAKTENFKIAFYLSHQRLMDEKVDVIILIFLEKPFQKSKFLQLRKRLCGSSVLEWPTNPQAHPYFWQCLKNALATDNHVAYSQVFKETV
Summary of the method: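 Stable HEK293 lines expressing a single hTLR plus a SEAP reporter, grown in DMEM/10% FBS with selective antibiotics. Seeded at 5 × 10^4 cells/well for 24 h at 37 °C, then treated 24 h. Supernatant mixed with QUANTI-Blue, 1 h at 37 °C, OD 620 nm. Cognate agonists: Pam3CSK4 (TLR2), poly I:C (TLR3), LPS (TLR4), FLA-BS (TLR5), R848 (TLR7). EC50 as mean ± SD.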

HeLa [6] = test: Cell cycle arrest in human HeLa cells assessed as accumulation at G2/M phase at 20 uM after 24 hrs by propidium iodide staining based flow cytometry (reference value: 17%); type: functional
[7] = biological target: Toll-like receptor 3/8/9 (Homo sapiens) (UniProt O15455+Q9NR96+Q9NR97); test: Agonist activity at TLR3/TLR8/TLR9 in human THP1 cells assessed as increase in TNFalpha production after 24 hrs by ELISA; type: cell-based
Summary of the method: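 THP-1 cells (1.5 × 10^6/well) in RPMI 1640 with 10% FBS, differentiated with PMA (20 nM) for 2 days, then 24 h in fresh medium; nonadherent cells removed. Compound added at indicated concentrations for 24 h. Supernatant TNF-α measured by ELISA. Reference ligands were poly I:C, R848 and CpG ODN2006.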

HeLa [8] = test: Cell cycle arrest in human HeLa cells assessed as accumulation at S phase at 20 uM after 24 hrs by propidium iodide staining based flow cytometry (reference value: 31%); type: functional

Toll-like receptor 3/8/9 (Homo sapiens), sequence (O15455 whole entry, looked up): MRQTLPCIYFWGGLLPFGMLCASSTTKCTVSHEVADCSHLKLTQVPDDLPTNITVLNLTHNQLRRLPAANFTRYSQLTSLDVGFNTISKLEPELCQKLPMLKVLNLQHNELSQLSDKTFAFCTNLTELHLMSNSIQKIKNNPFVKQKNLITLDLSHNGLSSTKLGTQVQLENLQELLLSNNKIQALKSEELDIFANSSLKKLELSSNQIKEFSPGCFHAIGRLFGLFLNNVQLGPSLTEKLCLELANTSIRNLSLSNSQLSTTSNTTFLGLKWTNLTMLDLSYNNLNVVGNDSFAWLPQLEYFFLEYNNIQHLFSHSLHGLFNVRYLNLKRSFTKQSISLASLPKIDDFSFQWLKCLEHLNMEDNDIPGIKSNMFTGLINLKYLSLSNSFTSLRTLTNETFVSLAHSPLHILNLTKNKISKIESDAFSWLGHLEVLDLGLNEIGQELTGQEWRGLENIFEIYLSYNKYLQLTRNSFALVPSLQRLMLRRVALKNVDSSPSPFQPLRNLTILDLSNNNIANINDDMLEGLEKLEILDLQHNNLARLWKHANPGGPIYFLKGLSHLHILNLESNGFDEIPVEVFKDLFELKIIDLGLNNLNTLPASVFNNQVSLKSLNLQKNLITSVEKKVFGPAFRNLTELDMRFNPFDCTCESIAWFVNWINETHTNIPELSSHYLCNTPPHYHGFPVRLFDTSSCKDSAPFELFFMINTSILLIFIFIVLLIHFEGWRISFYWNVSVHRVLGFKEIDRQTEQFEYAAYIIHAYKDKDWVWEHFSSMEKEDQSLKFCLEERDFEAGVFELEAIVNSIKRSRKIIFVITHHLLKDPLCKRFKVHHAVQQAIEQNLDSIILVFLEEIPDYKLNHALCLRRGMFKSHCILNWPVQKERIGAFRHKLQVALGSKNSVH
Toll-like receptor 3/8/9 (Homo sapiens), sequence (Q9NR96 whole entry, looked up): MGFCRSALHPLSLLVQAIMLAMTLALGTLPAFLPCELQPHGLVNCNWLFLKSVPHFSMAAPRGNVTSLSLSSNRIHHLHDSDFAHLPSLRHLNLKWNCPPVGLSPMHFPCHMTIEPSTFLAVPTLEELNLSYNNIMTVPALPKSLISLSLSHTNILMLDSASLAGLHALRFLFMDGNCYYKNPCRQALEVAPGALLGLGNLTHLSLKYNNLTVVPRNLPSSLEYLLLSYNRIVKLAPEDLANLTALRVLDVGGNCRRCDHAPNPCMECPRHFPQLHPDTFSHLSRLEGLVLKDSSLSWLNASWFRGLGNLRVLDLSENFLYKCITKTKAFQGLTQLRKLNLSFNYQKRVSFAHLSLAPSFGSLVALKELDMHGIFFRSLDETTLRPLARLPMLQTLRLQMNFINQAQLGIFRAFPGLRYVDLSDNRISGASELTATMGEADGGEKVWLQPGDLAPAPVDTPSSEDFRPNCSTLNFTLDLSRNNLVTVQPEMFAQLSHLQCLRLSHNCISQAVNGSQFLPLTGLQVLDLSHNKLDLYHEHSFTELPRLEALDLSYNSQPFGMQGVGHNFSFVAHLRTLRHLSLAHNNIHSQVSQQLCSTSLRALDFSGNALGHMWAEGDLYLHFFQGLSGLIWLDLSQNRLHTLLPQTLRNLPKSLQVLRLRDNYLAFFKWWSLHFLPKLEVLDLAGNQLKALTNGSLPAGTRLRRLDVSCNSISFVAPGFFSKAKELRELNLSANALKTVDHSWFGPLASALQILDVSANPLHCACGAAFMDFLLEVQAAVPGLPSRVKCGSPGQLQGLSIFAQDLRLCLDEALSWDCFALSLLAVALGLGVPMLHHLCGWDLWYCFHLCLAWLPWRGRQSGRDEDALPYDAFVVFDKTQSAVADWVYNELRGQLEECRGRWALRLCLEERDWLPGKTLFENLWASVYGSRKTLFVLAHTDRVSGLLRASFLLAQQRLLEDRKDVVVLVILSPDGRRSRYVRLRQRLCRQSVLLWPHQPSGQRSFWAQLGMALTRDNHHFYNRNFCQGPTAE
Toll-like receptor 3/8/9 (Homo sapiens), sequence (Q9NR97 whole entry, looked up): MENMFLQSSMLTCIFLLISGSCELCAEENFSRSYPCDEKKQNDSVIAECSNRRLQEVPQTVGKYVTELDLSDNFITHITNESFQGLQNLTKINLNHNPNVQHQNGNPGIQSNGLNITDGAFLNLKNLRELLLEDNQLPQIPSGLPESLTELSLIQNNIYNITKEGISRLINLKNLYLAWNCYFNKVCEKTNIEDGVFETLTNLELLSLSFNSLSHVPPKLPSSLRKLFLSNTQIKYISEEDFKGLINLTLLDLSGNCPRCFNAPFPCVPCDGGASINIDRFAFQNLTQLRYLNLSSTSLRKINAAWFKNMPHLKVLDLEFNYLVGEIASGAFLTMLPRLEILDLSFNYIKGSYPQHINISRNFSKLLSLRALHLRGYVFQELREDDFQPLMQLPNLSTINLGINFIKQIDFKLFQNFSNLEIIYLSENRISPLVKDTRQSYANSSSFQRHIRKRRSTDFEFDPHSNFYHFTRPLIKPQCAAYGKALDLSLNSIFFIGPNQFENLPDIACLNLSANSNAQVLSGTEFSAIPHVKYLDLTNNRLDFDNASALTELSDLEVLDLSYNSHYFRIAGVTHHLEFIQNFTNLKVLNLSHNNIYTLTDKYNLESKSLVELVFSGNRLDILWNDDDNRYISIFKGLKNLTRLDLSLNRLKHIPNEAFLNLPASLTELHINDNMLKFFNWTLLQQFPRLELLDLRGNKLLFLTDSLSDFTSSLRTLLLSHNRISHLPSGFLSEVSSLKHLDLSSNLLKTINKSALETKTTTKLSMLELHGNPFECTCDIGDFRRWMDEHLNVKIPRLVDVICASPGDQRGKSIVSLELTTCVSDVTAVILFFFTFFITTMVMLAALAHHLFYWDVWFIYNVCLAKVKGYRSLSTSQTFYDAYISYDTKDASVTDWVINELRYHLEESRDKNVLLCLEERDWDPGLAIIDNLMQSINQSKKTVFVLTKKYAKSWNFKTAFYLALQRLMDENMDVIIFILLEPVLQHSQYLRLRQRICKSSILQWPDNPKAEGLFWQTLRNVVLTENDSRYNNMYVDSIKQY

O=[N+]([O-])c1ccc(COc2cc3c(cc2OCc2ccc([N+](=O)[O-])cc2)OC2(C=C3)CCOCC2)cc1
Activity (HeLa [1]): 46% | Activity (HeLa [2]): 40% | Activity (HeLa [3]): Dose-dependent effect | IC50 (HeLa [3]): 15.8 µM | Activity (HeLa [4]): 41% | Activity (HeLa [5]): 19% | IC50 (HMEC): 79.5 µM | EC50 (Toll-like receptor 7): > 100 µM | Activity (HeLa [6]): 20% | Activity [7]: Dose-dependent effect | Activity (HeLa [8]): 37%
